# Test results reported in ChEMBL document CHEMBL1124260, “Synthesis and antitumor activity of quaternary ellipticine glycosides, a series of novel and highly active antitumor agents” (1988).
# Where “and” joins values, the source holds several entries; their conditions need not be identical. Identical values can stand only once.
# What was measured:
# [1] = system: Mus musculus; assay: Antitumor activity against ip implanted L1210 leukemia in mouse after iv administration of 30 mg/kg for 5 days expressed as increase in mean life span; conditions: 120 h
# [2] = system: Mus musculus; assay: Inhibition of sc implanted syngeneic colon 38 carcinoma by ip administration at 20 mg/kg was on 1, 3, 5, 7, 9 days measured as inhibition ratio; assay type: functional; conditions: route subcutaneous
# Summary of the method: (§1)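 Tumor homogenate (70 mg) implanted into the axillary region of female BDF1 mice. Drug dissolved in 0.9% NaCl and diluted with saline just before use, then given ip on days 1, 3, 5, 7 and 9. Tumor length and width were measured by caliper on day 20 after inoculation and converted to estimated weight. Result reported as treated vs control tumor weight, T/C %.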
# [3] = system: Mus musculus; assay: Number of survivors out of 6 ip-ip implanted L1210 leukemia mouse tested after 80 days at 20 mg/kg; assay type: functional
# Summary of the method: (§2)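 Female BDF1 mice implanted ip with ascitic fluid holding 10^5 L1210 cells. Saline-dissolved drug given ip daily on days 1-5, starting 24 h after implant. Six mice per dose group, followed 80 days. Survivors/total counted at day 80; ILS % from mean survival time vs controls.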
# [4] = system: Mus musculus; assay: Effect on ip implanted syngeneic B16 melanoma by ip administration for 9 days at 2.5 mg/kg was measured as increase in mean life span; conditions: 216 h
# [5] = system: Mus musculus; assay: Antitumor activity against ip implanted P388 leukemia in mouse after iv administration of 10 mg/kg for 5 days expressed as increase in mean life span; conditions: 120 h
# [6] = system: Mus musculus; assay: Number of survivors out of 6 ip-ip implanted L1210 leukemia mouse tested after 80 days at 40 mg/kg; assay type: functional
# Summary of the method: as §2
# [7] = system: Mus musculus; assay: Antitumor activity against ip implanted L1210 leukemia in mouse after ip administration of 30 mg/kg for 5 days expressed as increase in mean life span; assay type: functional; conditions: Mus musculus, L1210, ip, 120 h, route intraperitoneal
# Summary of the method: (§3)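 Drug was dissolved in 0.9% NaCl, diluted just before use and given ip once daily for 5 consecutive days, starting 24 h after transplant. ILS % = mean survival time of treated vs control mice, observed for 80 days.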
# [8] = system: Mus musculus; assay: Number of survivors out of 6 ip-iv implanted P388 leukemia mouse tested after 80 days at 20 mg/kg; assay type: functional
# Summary of the method: (§4)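 Female BDF1 mice bearing ip-implanted leukemia: 10^5 cells for L1210, 10^6 cells for P388. Drug dissolved in saline, given iv for 5 consecutive days beginning 24 h post-implant. Six mice per dose. Survivors scored at 80 days; ILS % from mean survival time relative to controls.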
# [9] = system: Mus musculus; assay: Number of survivors out of 6 ip-ip implanted EAC leukemia mouse tested after 80 days at 20 mg/kg; assay type: functional
# Summary of the method: (§5)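 Drug dissolved and diluted in saline just before use, given ip for 5 consecutive days starting 24 h after implant. Six mice per dose. Survivors counted at 80 days; ILS % taken from mean survival time of treated vs control mice.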
# [10] = system: Mus musculus; assay: Number of survivors out of 6 ip implanted EAC leukemia mouse tested after 80 days at 10 mg/kg; assay type: functional; conditions: route intraperitoneal
# Summary of the method: as §5
# [11] = system: Mus musculus; assay: Antitumor activity against ip implanted L1210 leukemia in mouse after ip administration of 1.25 mg/kg for 5 days expressed as increase in mean life span; assay type: functional; conditions: 120 h, route intraperitoneal
# Summary of the method: as §3
# [12] = system: Mus musculus; assay: Number of survivors out of 6 ip implanted P388 leukemia mouse tested after 80 days at 40 mg/kg; assay type: functional; conditions: route intraperitoneal
# Summary of the method: (§6)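 P388 leukemia, 10^6 ascitic cells implanted ip in female BDF1 mice. Drug in saline given ip for 5 consecutive days from 24 h after transplant. Groups of six per dose level. Survivors/total recorded at the 80-day end of observation; ILS % from treated/control mean survival time.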
# [13] = system: Mus musculus; assay: Number of survivors out of 6 ip implanted P388 leukemia mouse tested after 80 days at 10 mg/kg; assay type: functional; conditions: route intraperitoneal
# Summary of the method: as §6
# [14] = system: Mus musculus; assay: Antitumor activity against ip implanted L1210 leukemia in mouse after ip administration of 20 mg/kg for 5 days expressed as increase in mean life span; assay type: functional; conditions: 120 h, route intraperitoneal
# Summary of the method: as §3
# [15] = system: Mus musculus; assay: Inhibition of sc implanted syngeneic colon 38 carcinoma by ip administration at 40 mg/kg was on 1, 3, 5, 7, 9 days measured as inhibition ratio; assay type: functional; conditions: route subcutaneous
# Summary of the method: as §1
# [16] = system: Mus musculus; assay: Antitumor activity against ip implanted L1210 leukemia in mouse after ip administration of 40 mg/kg for 5 days expressed as increase in mean life span; assay type: functional; conditions: 120 h, route intraperitoneal
# Summary of the method: as §3
# [17] = system: Mus musculus; assay: Number of survivors out of 6 ip implanted P388 leukemia mouse tested after 80 days at 20 mg/kg; assay type: functional; conditions: route intraperitoneal
# Summary of the method: as §6
# [18] = system: Mus musculus; assay: Antitumor activity against ip implanted L1210 leukemia in mouse after ip administration of 10 mg/kg for 5 days expressed as increase in mean life span; assay type: functional; conditions: Mus musculus, L1210, ip, 120 h, route intraperitoneal
# Summary of the method: as §3
# [19] = system: Mus musculus; assay: Effect on ip implanted EAC by ip administration for 5 days at 80 mg/kg was measured as increase in mean life span; assay type: functional; conditions: 120 h, route intraperitoneal
# Summary of the method: (§7)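 Drug in 0.9% NaCl was given ip for 5 consecutive days from 24 h after inoculation. ILS % came from treated vs control mean survival time, followed for 80 days.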
# [20] = system: Mus musculus; assay: Effect on ip implanted EAC by ip administration for 5 days at 40 mg/kg was measured as increase in mean life span; assay type: functional; conditions: 120 h, route intraperitoneal
# Summary of the method: as §7
# [21] = system: Mus musculus; assay: Inhibition of sc implanted syngeneic colon 38 carcinoma by ip administration at 30 mg/kg was on 1, 3, 5, 7, 9 days measured as inhibition ratio; assay type: functional; conditions: route subcutaneous
# Summary of the method: as §1
# [22] = system: Mus musculus; assay: Antitumor activity against iv implanted L1210 leukemia in mouse after ip administration of 20 mg/kg for 5 days expressed as increase in mean life span; assay type: functional
# [23] = system: Mus musculus; assay: Number of survivors out of 6 ip-ip implanted EAC leukemia mouse tested after 80 days at 80 mg/kg; assay type: functional
# Summary of the method: as §5
# [24] = system: Mus musculus; assay: Number of survivors out of 6 ip-iv implanted L1210 leukemia mouse tested after 80 days at 30 mg/kg; assay type: functional
# Summary of the method: as §4
# [25] = system: Mus musculus; assay: Effect on ip implanted EAC by ip administration for 5 days at 10 mg/kg was measured as increase in mean life span; assay type: functional; conditions: 120 h, route intraperitoneal
# Summary of the method: as §7
# [26] = system: Mus musculus; assay: Number of survivors out of 6 ip implanted sarcoma 180 leukemia mouse tested after 80 days at 40 mg/kg; assay type: functional; conditions: route intraperitoneal
# Summary of the method: as §5
# [27] = system: Mus musculus; assay: Effect on ip implanted sarcoma 180 by ip administration for 5 days at 10 mg/kg was measured as increase in mean life span; assay type: functional; conditions: Sarcoma-180, ip, 120 h, route intraperitoneal
# Summary of the method: (§8)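 Saline-dissolved drug was dosed ip daily for 5 consecutive days starting 24 h later. Readout was ILS % (mean survival time of treated vs control) over an 80-day observation.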
# [28] = system: Mus musculus; assay: Antitumor activity against iv implanted L1210 leukemia in mouse after ip administration of 10 mg/kg for 5 days expressed as increase in mean life span; assay type: functional
# [29] = system: Mus musculus; assay: Effect on ip implanted sarcoma 180 by ip administration for 5 days at 80 mg/kg was measured as increase in mean life span; assay type: functional; conditions: Sarcoma-180, ip, 120 h, route intraperitoneal
# Summary of the method: as §8
# [30] = system: Mus musculus; assay: Effect on ip implanted sarcoma 180 by ip administration for 5 days at 20 mg/kg was measured as increase in mean life span; assay type: functional; conditions: Sarcoma-180, ip, 120 h, route intraperitoneal
# Summary of the method: as §8
# [31] = system: Mus musculus; assay: Effect on ip implanted EAC by ip administration for 5 days at 5 mg/kg was measured as increase in mean life span; assay type: functional; conditions: 120 h, route intraperitoneal
# Summary of the method: as §7
# [32] = system: Mus musculus; assay: Effect on ip implanted EAC by ip administration at 20 mg/kg was for 5 days measured as increase in mean life span; assay type: functional; conditions: 120 h, route intraperitoneal
# Summary of the method: as §7
# [33] = system: Mus musculus; assay: Effect on ip implanted syngeneic B16 melanoma by ip administration of 20 mg/kg for 9 days measured as increase in mean life span; conditions: 216 h
# [34] = system: Mus musculus; assay: Number of survivors out of 6 ip-ip implanted EAC leukemia mouse tested after 80 days at 40 mg/kg; assay type: functional
# Summary of the method: as §5
# [35] = system: Mus musculus; assay: Antitumor activity against ip implanted P388 leukemia in mouse after iv administration of 20 mg/kg for 5 days expressed as increase in mean life span; conditions: 120 h
# [36] = system: Mus musculus; assay: Effect on ip implanted sarcoma 180 by ip administration for 5 days at 40 mg/kg was measured as increase in mean life span; assay type: functional; conditions: Sarcoma-180, ip, 120 h, route intraperitoneal
# Summary of the method: as §8
# [37] = system: Mus musculus; assay: Inhibition of sc implanted syngeneic colon 38 carcinoma by ip administration at 50 mg/kg was on 1, 3, 5, 7, 9 days measured as inhibition ratio; assay type: functional; conditions: route subcutaneous
# Summary of the method: as §1
# [38] = system: Mus musculus; assay: Effect on ip implanted syngeneic B16 melanoma by ip administration for 9 days at 10 mg/kg was measured as increase in mean life span; conditions: 216 h
# [39] = system: Mus musculus; assay: Effect on ip implanted syngeneic B16 melanoma by ip administration for 9 days at 5 mg/kg was measured as increase in mean life span; conditions: 216 h
# [40] = system: Mus musculus; assay: Number of survivors out of 6 ip implanted L1210 leukemia mouse, tested after 80 days at 30 mg/kg; assay type: functional; conditions: route intraperitoneal
# Summary of the method: as §2
# [41] = system: Mus musculus; assay: Number of survivors out of 6 ip implanted sarcoma 180 leukemia mouse tested after 80 days at 80 mg/kg; assay type: functional; conditions: route intraperitoneal
# Summary of the method: as §5
# [42] = system: Mus musculus; assay: Antitumor activity against ip implanted L1210 leukemia in mouse after ip administration of 5 mg/kg for 5 days expressed as increase in mean life span; assay type: functional; conditions: Mus musculus, L1210, ip, 120 h, route intraperitoneal
# Summary of the method: as §3
# [43] = system: Mus musculus; assay: Number of survivors out of 6 ip implanted L1210 leukemia mouse tested after 80 days at 2.5 mg/kg; assay type: functional; conditions: route intraperitoneal
# Summary of the method: as §2
# [44] = system: Mus musculus; assay: Antitumor activity against ip implanted L1210 leukemia in mouse after ip administration of 2.5 mg/kg for 5 days expressed as increase in mean life span; assay type: functional; conditions: 120 h, route intraperitoneal
# Summary of the method: as §3
smiles,measurement,setting,value
Cc1c2cc[n+]([C@@H]3OC[C@H](O)[C@H](O)[C@H]3O)cc2c(C)c2c1[nH]c1ccc(O)cc12.[Br-],ILS at 30 mg/kg,[1],> 344%
same,T/C @ 20mg/kg,[2],66%
same,Cures,[3],1
same,ILS at 2.5 mg/kg,[4],38%
same,ILS at 10 mg/kg,[5],83%
same,Cures,[6],4
same,ILS at 30 mg/kg,[7],> 860%
same,Cures,[8],2
same,Cures@ 20mg/kg,[9],1
same,Cures@ 10mg/kg,[10],1
same,ILS at 1.25 mg/kg,[11],37%
same,Cures,[12],6
same,Cures,[13],1
same,ILS at 20 mg/kg,[14],> 251%
same,T/C @ 40mg/kg,[15],7%
same,ILS at 40 mg/kg,[16],> 713%
same,Cures,[17],3
same,ILS at 10 mg/kg,[18],113%
same,ILS at 80 mg/kg,[19],> 492%
same,ILS at 40 mg/kg,[20],> 518%
same,T/C @ 30mg/kg,[21],59%
same,ILS,[22],198% and >549%
same,Cures,[23],5
same,Cures,[24],2
same,ILS at 10 mg/kg,[25],> 297%
same,Cures@ 40mg/kg,[26],2
same,ILS at 10 mg/kg,[27],117%
same,ILS,[28],82% and >214%
same,ILS at 80 mg/kg,[29],> 353%
same,ILS at 20 mg/kg,[30],282%
same,ILS at 5 mg/kg,[31],95%
same,ILS at 20 mg/kg,[32],> 338%
same,ILS at 20 mg/kg,[33],60%
same,Cures@ 40mg/kg,[34],5
same,ILS at 20 mg/kg,[35],> 394%
same,ILS at 40 mg/kg,[36],> 339%
same,T/C @ 50mg/kg,[37],4%
same,ILS at 10 mg/kg,[38],46%
same,ILS at 5 mg/kg,[39],44%
same,Cures,[40],5
same,Cures@ 80 mg/kg,[41],2
same,ILS at 5 mg/kg,[42],57%
Cc1c2cc[n+]([C@H]3O[C@@H](CO)[C@H](O)[C@@H](O)[C@@H]3O)cc2c(C)c2c1[nH]c1ccc(O)cc12.[Br-],Cures,[43],0
same,ILS at 2.5 mg/kg,[44],58%
